core dimer inh: inhibitors of HCV core protein dimerization, primary screen, biochemical, TR-FRET, high-throughput; hit rate 0.33% among 300,000; inhibition, % at 5 µM; AID 1899, 2009; TR-FRET GST/Flag-core106 dimerization, 1536-well;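 active = inhibition above the mean of all tested compounds plus 3 SD, set per screening campaign, cut at about 45% in these data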
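Assay system: tagged HCV core106 pair (GST and Flag); medium: KF-containing HEPES buffer, pH 7.45, DTT, CHAPS, BSA; also added: Eu donor and XL665 acceptor anti-tag antibodies; dosing: 5 µM single dose; timing: compound-protein-antibody incubation 4 h at 22.5 °C; signal: TR-FRET 671 and 617 nm emission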
DNA FID counter-1: compounds displacing fluorescent DNA intercalator, primary screen, artefact control for HCV NS3 helicase inhibitor project, biochemical, FID fluorescence | DNA fluorescent intercalator displacement | inhibition, % at 7.9 µM | hit rate 0.17% among 290,000; in the data active = inhibition above about 37%;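 also: 0% = vehicle and 100% = reference compound; higher means more ethidium bromide displaced from hairpin DNA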
MLLE-PAM2 inh: inhibitors of PABP1 MLLE–PAM2 peptide binding, primary screen, biochemical, fluorescence polarization, FITC-PAM2, GST-MLLE; hit rate 0.36% among 360,000; AID 588489, 2011; inhibition, % at 20 µM; Polyadenylate-binding protein 1 (Homo sapiens), P11940; in the data active = inhibition above about 35%, passing the limit was not always enough;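 also: plate controls were DMSO wells with GST-MLLE for no effect and wells lacking GST-MLLE protein for full effect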
Target sequence (P11940 whole entry, looked up): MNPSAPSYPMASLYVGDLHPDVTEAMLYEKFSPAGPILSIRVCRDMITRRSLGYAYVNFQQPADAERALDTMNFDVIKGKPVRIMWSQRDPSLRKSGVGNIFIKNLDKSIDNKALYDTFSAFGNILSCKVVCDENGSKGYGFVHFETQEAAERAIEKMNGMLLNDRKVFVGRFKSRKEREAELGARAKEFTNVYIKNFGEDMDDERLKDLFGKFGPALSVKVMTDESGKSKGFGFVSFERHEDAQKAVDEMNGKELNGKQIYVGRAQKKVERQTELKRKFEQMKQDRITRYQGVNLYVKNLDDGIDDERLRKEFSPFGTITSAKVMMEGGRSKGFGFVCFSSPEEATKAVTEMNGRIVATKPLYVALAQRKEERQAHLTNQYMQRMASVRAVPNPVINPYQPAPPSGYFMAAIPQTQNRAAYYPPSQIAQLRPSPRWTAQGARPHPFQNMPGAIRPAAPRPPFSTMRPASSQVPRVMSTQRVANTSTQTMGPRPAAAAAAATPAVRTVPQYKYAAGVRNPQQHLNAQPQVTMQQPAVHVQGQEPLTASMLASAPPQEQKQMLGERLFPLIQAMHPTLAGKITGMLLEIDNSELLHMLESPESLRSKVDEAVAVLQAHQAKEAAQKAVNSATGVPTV
PABP polyA inh: PABP poly(A) RNA binding inhibitors, primary screen, biochemical, fluorescence polarization, uHTS; AID 2014, 2009; inhibition, % at 35 µM; hit rate 1% among 290,000;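 also: calls also rest on retests at 20 µM and on dose response follow-up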
eIF4H inh: human eIF4H binding inhibitors, primary screen, translation initiation inhibitor project, biochemical, uHTS, fluorescence polarization; inhibition, % at 35 µM; hit rate 0.94% among 290,000; eIF4H fluorescence polarization binding assay;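 also: calls also rest on retests at 20 µM and on dose response follow-up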
NS3 helicase inh: inhibitors of HCV NS3 helicase, primary screen, biochemical, Cy5 molecular beacon fluorescence; Hepatitis C virus NS3 helicase; NS3 helicase DNA unwinding; inhibition, % at 10.9 µM; hit rate 0.56% among 290,000; AID 1800, 2009;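 active = inhibition above the mean of all tested compounds plus 3 SD, set per campaign, cut at about 35% in these data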;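 also: 0% = DMSO wells and 100% = thioflavine S control wells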
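Control set: DMSO versus 110 µM thioflavine S; Material: NS3 helicase fragment of HCV; Measured by: Cy5 fluorescence at 0 and 60 min, beacon hairpin quenching; Read-out basis: percent inhibition from t60/t0 fluorescence ratio; Times: reaction time 60 min, 25 °C; Repeats: single replicate; Compound dosing: single dose, 10.9 µM nominal final, DMSO 0.8% final.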
NS3 helicase cf: HCV NS3 helicase inhibitors, retest, confirmation, biochemical, Cy5 molecular beacon fluorescence, triplicate | hit rate 31% among 1,600 | inhibition, % at 10.9 µM | NS3 helicase DNA unwinding | shares compounds with NS3 helicase inh | AID 1943, 2009;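 active = inhibition above the mean of all tested compounds plus 3 SD, cutoff set per campaign, cut at about 36% in these data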
DNA FID counter-2: compounds displacing fluorescent DNA intercalator, artefact control for HCV NS3 helicase inhibitor project, biochemical, FID fluorescence, triplicate; shares compounds with NS3 helicase inh; DNA fluorescent intercalator displacement; inhibition, % at 7.9 µM; hit rate 4% among 1,600; AID 1945, 2009; in the data active = inhibition above about 37%;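 also: 0% = vehicle and 100% = reference compound; higher means more displacement of ethidium bromide from the DNA hairpin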
* hit, by the source's call; ! = not confirmed by another sample. Shown are actives, neighbours in structure and some others; about 2% of the full set was active somewhere. Unless noted, no rule for the calls is given here.

How did Cc1c(Br)c(O)c(Br)c(O)c1/C=N/n1c(-c2ccccc2)n[nH]c1=S do in these assays?
core dimer inh: -11.8; DNA FID counter-1: -7.7; MLLE-PAM2 inh: 13.0; PABP polyA inh: 52.7; eIF4H inh: 9.1; NS3 helicase inh: 36.5*; NS3 helicase cf: 70.0*; DNA FID counter-2: -3.7

Results for C=CCn1c(SCCCC)nc(O)cc1=O ?
core dimer inh: -3.0; DNA FID counter-1: -2.5; MLLE-PAM2 inh: 7.9; PABP polyA inh: 5.7; eIF4H inh: -5.2; NS3 helicase inh: 39.9*!; NS3 helicase cf: -3.6; DNA FID counter-2: -10.1

Results for COc1cccc(NC(=O)COC(=O)c2sccc2C)c1 ?
MLLE-PAM2 inh: 0.6

How did CC1CCCN(C(=O)CCS(=O)(=O)c2ccc3c(c2)NC(=O)C(C)S3)C1 (centres undefined) do in these assays?
core dimer inh: -14.2; DNA FID counter-1: -42.1; MLLE-PAM2 inh: 15.3; PABP polyA inh: -0.2; eIF4H inh: -8.6; NS3 helicase inh: 44.0*; NS3 helicase cf: -15.8; DNA FID counter-2: -24.1

How did CCN(CC)c1ccc2nc3ccccc3[n+](CC)c2c1 do in these assays?
core dimer inh: -378.3; DNA FID counter-1: 30.7; MLLE-PAM2 inh: -112.8; PABP polyA inh: 71.8*; eIF4H inh: 38.9; NS3 helicase inh: 57.1*; NS3 helicase cf: 98.9*; DNA FID counter-2: 50.9*

What do the screens show for `CCOc1cc(C2C3=C(CCCC3=O)NC3=C2C(=O)CCC3)cc(Cl)c1O`?
core dimer inh: -5.5; MLLE-PAM2 inh: 17.5; PABP polyA inh: -3.5; eIF4H inh: 2.1

Results for COCCNC(=O)C1(C)CCCN(C(=O)c2ccc(F)c(Cl)c2)C1 (centres undefined) ?
MLLE-PAM2 inh: -2.4

How did O=C(CN1C(=O)c2cccc3cccc1c23)Nc1ccc(S(=O)(=O)N2CCOCC2)cc1 do in these assays?
core dimer inh: -2.6; DNA FID counter-1: -16.7; MLLE-PAM2 inh: 4.8; PABP polyA inh: 1.5; eIF4H inh: -6.8; NS3 helicase inh: -14.6

How did O=C(CSc1nccn1Cc1ccccc1)Nc1ccccc1 do in these assays?
core dimer inh: -7.0; DNA FID counter-1: -16.9; MLLE-PAM2 inh: -4.5; PABP polyA inh: 2.9; eIF4H inh: -2.0; NS3 helicase inh: 0.3

Results for CC(/C=C1\SC(=S)N(NS(=O)(=O)c2ccc(C)cc2)C1=O)=C\c1ccccc1 ?
core dimer inh: 12.3; DNA FID counter-1: -24.2; MLLE-PAM2 inh: -0.1; PABP polyA inh: 12.6; eIF4H inh: 2.8; NS3 helicase inh: 42.7*; NS3 helicase cf: 85.7*; DNA FID counter-2: 0.8

How did COc1cc(NC(=O)C(=O)NNC(=O)C2CCCCC2)c(OC)cc1Cl do in these assays?
core dimer inh: -5.4; DNA FID counter-1: -16.2; MLLE-PAM2 inh: -4.7; PABP polyA inh: -5.0; eIF4H inh: 49.6; NS3 helicase inh: 36.0*; NS3 helicase cf: -12.4; DNA FID counter-2: -8.2

How did CCCCCCCc1nn2c(=O)cc(O)nc2s1 do in these assays?
core dimer inh: -7.0; DNA FID counter-1: -15.9; MLLE-PAM2 inh: -19.7; PABP polyA inh: 6.6; eIF4H inh: 2.0; NS3 helicase inh: 36.2*; NS3 helicase cf: -18.5; DNA FID counter-2: 8.1

Results for Cc1c(C(=O)O)[nH]c2c1C(=O)CC(c1ccc(C(C)(C)C)cc1)C2 (centres undefined) ?
core dimer inh: 3.4; DNA FID counter-1: -25.6; MLLE-PAM2 inh: 14.5; PABP polyA inh: 2.5; eIF4H inh: -1.7; NS3 helicase inh: 49.1*; NS3 helicase cf: 29.5; DNA FID counter-2: -25.5

Results for CC1CCCC(NC(=O)CCS(=O)(=O)c2ccc3c(c2)NC(=O)CS3)C1C (centres undefined) ?
core dimer inh: 1.4; DNA FID counter-1: -38.0; MLLE-PAM2 inh: -6.2; PABP polyA inh: -2.8; eIF4H inh: 5.5; NS3 helicase inh: -2.6

Results for CC(C)Cn1c(/C=C/c2ccco2)nc2ccccc21 ?
core dimer inh: 47.1*; DNA FID counter-1: -31.4; MLLE-PAM2 inh: -23.0; PABP polyA inh: -12.3; eIF4H inh: 83.2; NS3 helicase inh: 55.4*; NS3 helicase cf: -14.1; DNA FID counter-2: -1.3

How did O=C(c1ccco1)[C@@H]1[C@@H]2C(=O)N(c3ccc(F)cc3)C(=O)[C@@H]2C2c3ccccc3C=CN21 (some centres undefined) do in these assays?
core dimer inh: -0.8; DNA FID counter-1: -3.6; PABP polyA inh: 44.2*; eIF4H inh: 70.0; NS3 helicase inh: 43.3*; NS3 helicase cf: 2.8; DNA FID counter-2: 12.5

Results for CC(=O)c1ccc(NC(=O)c2ccc3nc(-c4ccco4)c(-c4ccco4)nc3c2)cc1 ?
core dimer inh: 78.1*; DNA FID counter-1: -20.8; MLLE-PAM2 inh: 8.1; PABP polyA inh: 83.9*; eIF4H inh: 103.4*; NS3 helicase inh: 38.7*; NS3 helicase cf: 77.9*; DNA FID counter-2: 33.7

What do the screens show for `Cc1cc(C)nc(NN=CC2=C(N3CCOCC3)/C(=C/c3ccc(Cl)cc3)CC2)n1`?
MLLE-PAM2 inh: -19.0

What do the screens show for `CCN(CC)c1ccc2nc3ccc(N)cc3[n+](-c3ccccc3)c2c1`?
MLLE-PAM2 inh: 76.6

What do the screens show for `O=c1[nH]c(=S)[nH]c2c1C(c1ccc(Br)cc1)c1c([nH]c(=S)[nH]c1=O)O2`?
core dimer inh: 29.9; DNA FID counter-1: -1.1; MLLE-PAM2 inh: 37.7; PABP polyA inh: 93.3*; eIF4H inh: 83.0*; NS3 helicase inh: 42.6*; NS3 helicase cf: 75.1*; DNA FID counter-2: 5.2

Results for O=C(Nc1cc(S(=O)(=O)Nc2ccc(Cl)cc2)ccc1O)c1ccc(S(=O)(=O)N2CCCCCC2)cc1 ?
core dimer inh: 24.3; DNA FID counter-1: -5.5; MLLE-PAM2 inh: 27.8; PABP polyA inh: -8.1; eIF4H inh: -6.9; NS3 helicase inh: 44.8*; NS3 helicase cf: -26.1; DNA FID counter-2: 2.7

How did O=C(c1ccc(CSc2ccc(Cl)cc2)o1)N1CCOCC1 do in these assays?
MLLE-PAM2 inh: 23.4

Screens: PubChem BioAssay, several laboratories
